Results published in ChEMBL document CHEMBL1145951, “Phenethyl amides as novel noncovalent inhibitors of hepatitis C virus NS3/4A protease: discovery, initial SAR, and molecular modeling” (J Med Chem, 2003).
Starred links: 1 amine or outer side, 2 acyl side, 3 side chain; linkers in the order of their positions; H or OH if unused. Non-standard residues stand in square brackets, D forms with d. Residues, ends and D or L forms follow the SMILES beside them. ξ: configuration not given here. *: point of attachment. Dip = N[C@H](C(=O)O)C(c1ccccc1)c1ccccc1; X4 = O=C(C(=O)[*:2])[C@H](CC(F)F)N[*:1]; X1 = O=C(NOCc1ccccc1)[C@H](CC(F)F)N*; Abu(4,4-F2) = N[C@@H](CC(F)F)C(=O)O; N(Me)CH2CH2Ph = CN(CCc1ccccc1)*; Cha = N[C@@H](CC1CCCCC1)C(=O)O; NH(CH2)3Ph = c1ccc(CCCN*)cc1; NHPhenethyl = c1ccc(CCN*)cc1; X6 = c1ccc2c(c1)CC(N*)C2; ξE = NC(CCC(=O)O)C(=O)O; Cbz = O=C(OCc1ccccc1)*; Boc = CC(C)(C)OC(=O)*; NHBn = c1ccc(CN*)cc1; X2 = Clc1ccccc1CCN*; X5 = C1CCC(CCN*)CC1

How the values were obtained:
[1] = molecular target: Hepatitis C virus serine protease, NS3/NS4A (Hepatitis C virus, UniProt A3EZI9+D2K2A8); experiment: (§1) Inhibitory activity against Hepatitis C NS3/NS4A protease; format: protein-complex assay, Hepacivirus hominis
Summary of the method: (§2)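 Enzyme was the HCV NS3 protease domain with an NS4A cofactor peptide. IC50 values are means of two independent experiments, or of three to four for some series.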

[2] = molecular target: Hepatitis C virus serine protease, NS3/NS4A (Hepatitis C virus, UniProt D2K2A8+A3EZI9); experiment: as §1; format: protein-complex assay, Hepacivirus hominis; summary of the method: as §2
NS3 [3] = molecular target: T1, NS3 (Hepatitis C virus, UniProt A3EZJ3); experiment: Binding affinity for wild type NS3 protease; set-up: species or system Hepacivirus hominis
Summary of the method: (§3)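 Protease domain of HCV NS3 with NS4A cofactor peptide. Ki found from steady-state kinetics as reversible competitive inhibition. A second Ki was calculated from pre-steady-state displacement of an active-site fluorescent probe, using k_off/k_on.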

NS3 [4] = molecular target: T2, NS3 (Hepatitis C virus, UniProt A3EZJ3, K136R); experiment: Binding affinity for NS3 protease K136R; set-up: species or system Hepacivirus hominis
NS3 [5] = molecular target: T3, NS3 (Hepatitis C virus, UniProt A3EZJ3, K136M); experiment: Binding affinity NS3 protease K136M; set-up: species or system Hepacivirus hominis
NS3 [6] = molecular target: T3, NS3; experiment: Binding affinity for enzyme K136M; set-up: species or system Hepacivirus hominis
NS3 [7] = molecular target: T1, NS3; experiment: Binding affinity for enzyme NS3 protease wild-type; set-up: species or system Hepacivirus hominis; summary of the method: as §3
Neutrophil elastase = molecular target: T4, Neutrophil elastase (Homo sapiens, UniProt P08246); experiment: Binding affinity for enzyme human leukocyte HLE
T4 sequence (P08246 whole entry): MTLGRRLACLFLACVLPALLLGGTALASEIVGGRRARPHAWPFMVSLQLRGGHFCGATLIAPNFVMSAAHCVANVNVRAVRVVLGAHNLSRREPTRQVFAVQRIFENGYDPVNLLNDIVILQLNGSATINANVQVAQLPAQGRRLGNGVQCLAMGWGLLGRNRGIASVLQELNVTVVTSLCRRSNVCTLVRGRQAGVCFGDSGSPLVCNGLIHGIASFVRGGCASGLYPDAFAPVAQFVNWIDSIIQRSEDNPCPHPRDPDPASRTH

NS3 [8] = molecular target: T2, NS3; experiment: Binding affinity for enzyme K136R; set-up: species or system Hepacivirus hominis

| Compound | IC50 [1] | further results |
| --- | --- | --- |
| CC(C)COC(=O)NC(CCC(=O)O)C(=O)N[C@@H](CC(C)C)C(=O)NC(CS)C(=O)NCCc1ccccc1 (stereo partly specified) | 19000 nM | – |
| COC(=O)c1ccc(CCNC(=O)C(CS)NC(=O)[C@H](CC(C)C)NC(=O)C(CCC(=O)O)NC(=O)OCC(C)C)cc1 (stereo partly specified) | 17000 nM | – |
| COC(=O)c1ccc(CCNC(=O)C(CS)NC(=O)[C@H](CC(C)C)NC(=O)C(CCC(=O)O)NC(=O)OCC(C)C)c(Cl)c1 (stereo partly specified) | 3200 nM | – |
| CC(C)COC(=O)NC(CCC(=O)O)C(=O)N[C@@H](CC(C)C)C(=O)NC(CS)C(=O)NCCc1cccc(C(=O)O)c1 (stereo partly specified) | 9200 nM | – |
| CC(C)C[C@H](NC(=O)C(CCC(=O)O)NC(=O)OC(C)(C)C)C(=O)N[C@@H](CS)C(=O)NCCc1ccccc1Cl (stereo partly specified) | 6500 nM | – |
| CC(C)C[C@H](NC(=O)[C@@H](NC(=O)OC(C)(C)C)C(C)C)C(=O)N[C@@H](CC(F)F)C(=O)C(=O)O | – | IC50 [2]: 460 nM |
| CC(C)COC(=O)NC(C(=O)N[C@@H](CC(C)C)C(=O)NC(CC(F)F)C(=O)NCCc1ccc(C(=O)O)cc1Cl)C(C)C (stereo partly specified) | – | Ki (NS3 [3]): 2100 nM; Ki (NS3 [4]): 2300 nM; Ki (NS3 [5]): 4000 nM |
| CC(C)C[C@H](NC(=O)C(CCC(=O)O)NC(=O)OC(C)(C)C)C(=O)NC(CC(F)F)C(=O)NCCc1ccccc1Cl (stereo partly specified) | – | Ki (NS3 [6]): 13500 nM; Ki (NS3 [7]): 7300 nM; Ki (Neutrophil elastase): > 100000 nM; Ki (NS3 [8]): 8300 nM |
| COC(=O)c1cccc(CCNC(=O)C(CS)NC(=O)[C@H](CC(C)C)NC(=O)C(CCC(=O)O)NC(=O)OCC(C)C)c1 (stereo partly specified) | 25000 nM | – |
| CC(C)COC(=O)NC(CCC(=O)O)C(=O)N[C@@H](CC(C)C)C(=O)NC(CS)C(=O)NCCc1ccccc1C(=O)O (stereo partly specified) | > 100000 nM | – |
| CC(C)COC(=O)NC(CCC(=O)O)C(=O)N[C@@H](CC(C)C)C(=O)NC(CS)C(=O)NCCc1ccc(C(=O)O)cc1Cl (stereo partly specified) | 700 nM | – |
| CC(C)COC(=O)NC(CCC(=O)O)C(=O)N[C@@H](CC(C)C)C(=O)NC(CC(F)F)C(=O)NCCc1ccc(C(=O)O)cc1Cl (stereo partly specified) | – | Ki (NS3 [6]): 1300 nM; Ki (NS3 [7]): 600 nM; Ki (Neutrophil elastase): > 100000 nM; Ki (NS3 [8]): 900 nM |
| CC(=O)N[C@@H](CC(=O)O)C(=O)N[C@@H](CCC(=O)O)C(=O)N[C@H](C(=O)N[C@@H](CCC(=O)O)C(=O)N[C@@H](CC1CCCCC1)C(=O)N[C@@H](CC(F)F)C(=O)NOCc1ccccc1)C(c1ccccc1)c1ccccc1 (Ac-DE[Dip]E[Cha]-X1) | 40 nM | – |
| CC(=O)N[C@@H](CC(=O)O)C(=O)N[C@@H](CCC(=O)O)C(=O)N[C@H](C(=O)N[C@@H](CCC(=O)O)C(=O)N[C@@H](CC1CCCCC1)C(=O)N[C@@H](CS)C(=O)NCCc1ccccc1Cl)C(c1ccccc1)c1ccccc1 (Ac-DE[Dip]E[Cha]C-X2) | 2 nM | – |
| CC(=O)N[C@@H](CC(=O)O)C(=O)N[C@@H](CCC(=O)O)C(=O)N[C@H](C(=O)N[C@@H](CCC(=O)O)C(=O)N[C@@H](CC1CCCCC1)C(=O)N[C@@H](CS)C(=O)NCCC1CCCCC1)C(c1ccccc1)c1ccccc1 (Ac-DE[Dip]E[Cha]C-X5) | 1540 nM | – |
| CC(=O)N[C@@H](CC(=O)O)C(=O)N[C@@H](CCC(=O)O)C(=O)N[C@H](C(=O)N[C@@H](CCC(=O)O)C(=O)N[C@@H](CC1CCCCC1)C(=O)N[C@@H](CS)C(=O)NC1Cc2ccccc2C1)C(c1ccccc1)c1ccccc1 (Ac-DE[Dip]E[Cha]C-X6) | 1700 nM | – |
| CC(=O)N[C@@H](CC(=O)O)C(=O)N[C@@H](CCC(=O)O)C(=O)N[C@H](C(=O)N[C@@H](CCC(=O)O)C(=O)N[C@@H](CC1CCCCC1)C(=O)N[C@@H](CC(F)F)C(=O)O)C(c1ccccc1)c1ccccc1 (Ac-DE[Dip]E[Cha][Abu(4,4-F2)]-OH) | 40 nM | – |
| CC(C)C[C@H](NC(=O)C(CCC(=O)O)NC(=O)OC(C)(C)C)C(=O)N[C@@H](CS)C(=O)NCCc1ccccc1 (stereo partly drawn) (Boc-[ξE]-Leu-Cys-NHPhenethyl) | 27000 nM | – |

Continued, in another order:

| IC50 [1] | Compound | further results |
| --- | --- | --- |
| 54000 nM | COC(=O)c1ccccc1CCNC(=O)C(CS)NC(=O)[C@H](CC(C)C)NC(=O)C(CCC(=O)O)NC(=O)OCC(C)C (stereo partly specified) | – |
| 250 nM | CC(=O)N[C@@H](CC(=O)O)C(=O)N[C@@H](CCC(=O)O)C(=O)N[C@H](C(=O)N[C@@H](CCC(=O)O)C(=O)N[C@@H](CC1CCCCC1)C(=O)N[C@@H](CS)C(=O)NCc1ccccc1)C(c1ccccc1)c1ccccc1 (Ac-DE[Dip]E[Cha]C-NHBn) | – |
| 7 nM | CC(=O)N[C@@H](CC(=O)O)C(=O)N[C@@H](CCC(=O)O)C(=O)N[C@H](C(=O)N[C@@H](CCC(=O)O)C(=O)N[C@@H](CC1CCCCC1)C(=O)N[C@@H](CS)C(=O)NCCc1ccccc1)C(c1ccccc1)c1ccccc1 (Ac-DE[Dip]E[Cha]C-NHPhenethyl) | – |
| 70000 nM | CC(=O)N[C@@H](CC(=O)O)C(=O)N[C@@H](CCC(=O)O)C(=O)N[C@H](C(=O)N[C@@H](CCC(=O)O)C(=O)N[C@@H](CC1CCCCC1)C(=O)N[C@@H](CS)C(=O)N(C)CCc1ccccc1)C(c1ccccc1)c1ccccc1 (Ac-DE[Dip]E[Cha]C-{N(Me)CH2CH2Ph}) | – |
| 210 nM | CC(=O)N[C@@H](CC(=O)O)C(=O)N[C@@H](CCC(=O)O)C(=O)N[C@H](C(=O)N[C@@H](CCC(=O)O)C(=O)N[C@@H](CC1CCCCC1)C(=O)N[C@@H](CS)C(=O)NCCCc1ccccc1)C(c1ccccc1)c1ccccc1 (Ac-DE[Dip]E[Cha]C-{NH(CH2)3Ph}) | – |
| 4 nM | CC(=O)N[C@@H](CC(=O)O)C(=O)N[C@@H](CCC(=O)O)C(=O)N[C@H](C(=O)N[C@@H](CCC(=O)O)C(=O)N[C@@H](CC1CCCCC1)C(=O)N[C@@H](CC(F)F)C(=O)NCCc1ccccc1)C(c1ccccc1)c1ccccc1 (Ac-DE[Dip]E[Cha][Abu(4,4-F2)]-NHPhenethyl) | – |
| 2 nM | CC(=O)N[C@@H](CC(=O)O)C(=O)N[C@@H](CCC(=O)O)C(=O)N[C@H](C(=O)N[C@@H](CCC(=O)O)C(=O)N[C@@H](CC1CCCCC1)C(=O)N[C@@H](CC(F)F)C(=O)C(=O)NCc1ccccc1)C(c1ccccc1)c1ccccc1 (Ac-DE[Dip]E[Cha][X4]-NHBn) | – |
| > 200000 nM | CC(C)C[C@H](NC(=O)[C@H](CCC(=O)O)NC(=O)OC(C)(C)C)C(=O)N[C@@H](CS)C(=O)O (Boc-Glu-Leu-Cys-OH) | – |
| > 200000 nM | CC(C)C[C@H](NC(=O)C(CCC(=O)O)NC(=O)OC(C)(C)C)C(=O)N[C@@H](CS)C(=O)NCc1ccccc1 (stereo partly drawn) (Boc-[ξE]-Leu-Cys-NHBn) | – |
| > 400000 nM | CC(C)C[C@H](NC(=O)[C@@H](NC(=O)OCc1ccccc1)C(C)C)C(=O)N[C@@H](CS)C(=O)NCCc1ccccc1 (Cbz-Val-Leu-Cys-NHPhenethyl) | – |
